This note sets out measurements from ChEMBL document CHEMBL1157042, “Triazole incorporated thiazoles as a new class of anticonvulsants: design, synthesis and in vivo screening” (Eur J Med Chem, 2010).

For data set [1], the species on record is Mus musculus. Nature of the data set: Ratio of HD50 for hypnotic activity in Swiss albino mouse to ED50 for inhibition of PTZ-induced motor impairment Swiss albino mouse. The data set is classed as functional. The method, boiled down: (§1)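 Ratio of HD50 to i.p. ED50 (scPTZ or MES). HD50, in mg/kg, came from loss of righting reflex in i.p.-dosed albino mice, with a dose range analysed as for phase II ED50.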

Data set [2] is described as follows: Neurotoxicity in po dosed Swiss albino mouse after 2 hrs. The data set is classed as toxicity, organism-based. As to conditions: in vivo. The method, boiled down:
(§2)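 Phase IV: same procedure as i.p. phase II (MES protection, or rotorod failure for at least 1 min per trial), but drugs were given orally. Groups of 10 albino mice got a dose range yielding at least three points within 10–90% effect. ED50 or TD50 was read at the indicated time via Litchfield–Wilcoxon.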

Data set [3] has as its system Mus musculus. Nature of the data set: Anticonvulsant activity in ip dosed Swiss albino mouse assessed as inhibition of PTZ-induced motor impairment after 4 hrs. The settings on record: read-out: MED. In kind it is functional. The essentials:
(§3)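 Albino mice of either sex (25–30 g), 6 per group, dosed i.p. in polyethylene glycol at 30, 100 or 300 mg/kg. Subcutaneous pentylenetetrazole was given at 0.5 h or 4.0 h, and mice were watched for 30 min. Protection meant no threshold seizure (single clonic spasm episode of at least 5 s). The value is the minimum dose protecting half or more.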

Data set [4] relates to Mus musculus. Nature of the data set: Protective index, ratio of TD50 for neurotoxicity in po dosed Swiss albino mouse to ED50 for inhibition of maximal electroshock-induced seizures po dosed Swiss albino mouse. In kind it is functional. For orientation: The maximal electroshock test induces tonic seizures with an electrical stimulus.
For data set [5], the system named is Mus musculus. The data set can be described thus: Anticonvulsant activity in ip dosed Swiss albino mouse assessed as inhibition of maximum electric shock-induced motor impairment after 0.5 hrs. The settings on record: read-out: MED. In kind it is functional.
Data set [6] in a line: Neurotoxicity in ip dosed Swiss albino mouse. The settings on record: in vivo. In kind it is toxicity, organism-based.
Data set [7] has as its system Mus musculus. The data set can be described thus: Sedative-hypnotic activity in ip dosed Swiss albino mouse after 24 hrs. In kind it is organism-based. The settings on record: in vivo.
For data set [8], the species on record is Mus musculus. Nature of the data set: Ratio of HD50 for hypnotic activity in Swiss albino mouse to ED50 for inhibition of maximal electroshock-induced seizures Swiss albino mouse. The data set is classed as functional. The method, boiled down: as §1
Data set [9] is filed under the species Mus musculus. The data set can be described thus: Protective index, ratio of TD50 for neurotoxicity in Swiss albino mouse to ED50 for inhibition of maximal electroshock-induced seizures Swiss albino mouse. In kind it is functional.
Data set [10] is described as follows: Toxicity in ip dosed Swiss albino mouse after 24 hrs. In kind it is organism-based. As to conditions: in vivo. The method, boiled down:
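Albino mice of either sex (25–30 g), in groups of 10, received a range of i.p. doses in polyethylene glycol until at least three points fell within 10–90% effect. Mortality was scored 24 h after injection.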

Data set [11] relates to Mus musculus. The data set can be described thus: Neurotoxicity in Swiss albino mouse at 300 mg/kg, ip after 4 hrs. In kind it is toxicity, organism-based. Further details: dose 300 mg/kg, route intraperitoneal. The settings on record: in vivo.
The species named for data set [12] is Mus musculus. Nature of the data set: Protective index, ratio of TD50 for neurotoxicity in Swiss albino mouse to ED50 for inhibition of PTZ-induced motor impairment Swiss albino mouse. In kind it is functional.
The test system of data set [13] is Mus musculus. The data set can be described thus: Anticonvulsant activity in ip dosed Swiss albino mouse assessed as inhibition of maximum electric shock-induced motor impairment. The data set is classed as functional.
The test system of data set [14] is Mus musculus. Nature of the data set: Anticonvulsant activity in ip dosed Swiss albino mouse assessed as inhibition of maximum electric shock-induced motor impairment after 4 hrs. In kind it is functional. The settings on record: read-out: MED.
The test system of data set [15] is Mus musculus. Nature of the data set: Neurotoxicity in Swiss albino mouse at 300 mg/kg, ip after 0.5 hrs. Further details: dose 300 mg/kg, route intraperitoneal. In kind it is toxicity, organism-based. As to conditions: in vivo.
Data set [16] relates to Mus musculus. Nature of the data set: Anticonvulsant activity in ip dosed Swiss albino mouse assessed as inhibition of PTZ-induced motor impairment after 0.5 hrs. The data set is classed as functional. As to conditions: read-out: MED. The essentials: as §3
In data set [17] the test system is Mus musculus. Nature of the data set: Anticonvulsant activity in ip dosed Swiss albino mouse assessed as inhibition of PTZ-induced motor impairment. In kind it is functional.
Data set [18] concerns Mus musculus. Nature of the data set: Anticonvulsant activity in po dosed Swiss albino mouse assessed as inhibition of maximum electric shock-induced motor impairment after 2 hrs. In kind it is functional. The essentials:
as §2

Data set [19] has as its system Mus musculus. Nature of the data set: Anticonvulsant activity in Swiss albino mouse assessed as inhibition of PTZ-induced motor impairment at 300 mg/kg, ip after 4 hrs. The data set is classed as functional, organism-based. Further details: dose 300 mg/kg. The essentials:
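Albino mice of either sex (25–30 g), 6 per group. Test compound was given i.p. in polyethylene glycol at 30, 100 or 300 mg/kg, and subcutaneous pentylenetetrazole challenge followed 0.5 h or 4.0 h later. Activity was scored as protection in half or more of the mice.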

Structures are written as SMILES. Active and inactive are the calls of the source.

Regarding `Cc1ccccc1-n1c(Nc2nc(-c3ccc(Br)cc3)cs2)n[nH]c1=S`, the Ratio in the data set filed under Mus musculus [1] came to 7.74; in the data set listed under Mus musculus [8], 47.16. In [2], the TD50 (as a rule, the dose at which the toxic effect under study appears in half of the subjects) at 2 h amounted to 884 mg/kg. The minimal effective dose with Mus musculus [3] turned out to be 300 mg/kg; in the data set on Mus musculus [5] it was 30 mg/kg; in the data set with Mus musculus [14] it was 30 mg/kg; in the data set on Mus musculus [16], 100 mg/kg. Moreover, the “Ratio TD50/ED50” value turned out to be 17.7 with Mus musculus [4], 51 in the data set listed under Mus musculus [9] and 8.3 in the data set listed under Mus musculus [12]. The TD50 in data set [6] worked out at 684 mg/kg. In the data set with Mus musculus [7], the HD50 was found to be 632 mg/kg. Besides, the LD50 – broadly, the dose at which mortality reaches 50% – at 24 h in [10] amounted to 834 mg/kg. Further, the Activity result in the data set with Mus musculus [11] and in the data set with Mus musculus [15] was “Non-toxic” in each case. Further, the ED50 (as a rule, the dose at which the effect has come halfway, by size or by number of responders) is 13.4 mg/kg with Mus musculus [13], 81.6 mg/kg with Mus musculus [17] and 49.9 mg/kg in the data set on Mus musculus [18].
In the case of `COc1ccc(-n2c(Nc3nc(-c4ccc(Cl)cc4)cs3)n[nH]c2=S)cc1`, the results for the Ratio in the data set listed under Mus musculus [1] and in the data set filed under Mus musculus [8] were 4.85 and 36.27, respectively. Besides, in [2], the TD50 at 2 h came to 735 mg/kg. In addition, the results for the “Ratio TD50/ED50” value in the data set on Mus musculus [4], in the data set filed under Mus musculus [9] and in the data set filed under Mus musculus [12] were 13.4, 18.3 and 2.4, respectively. Besides, the minimal effective dose in the data set on Mus musculus [5] amounted to 30 mg/kg; with Mus musculus [14] it was 100 mg/kg; with Mus musculus [16], 300 mg/kg. In [6], this molecule came in with a TD50 of 439 mg/kg. The molecule further had an HD50 in the data set with Mus musculus [7] of 867 mg/kg. Further, in data set [10], the LD50 at 24 h was determined as 946 mg/kg. The Activity entry with Mus musculus [11] and with Mus musculus [15] was “Non-toxic” each time. Besides, the results for the ED50 in the data set on Mus musculus [13], in the data set with Mus musculus [17] and with Mus musculus [18] were 23.9 mg/kg, 179 mg/kg and 54.8 mg/kg, respectively. The inhibition entry in the data set with Mus musculus [19] was “inactive”.
